# Bioassay records deposited in PubChem BioAssay by several laboratories.
# NR2E3 ag-1: inhibitors of NR2E3-RetCOR corepressor binding, primary screen, NR2E3 agonist project, biochemical, TR-FRET, GST-NR2E3, biotin-RetCOR; 320,000 tested, 0.12% active; inhibition of corepressor binding, % at 4.78 µM; 1536-well;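 active = percent inhibition above the cutoff of mean plus 3 SD of all tested compounds, set per screening campaign, cut at about 20% in these data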;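 note: 0% = DMSO wells and 100% = biotin wells as full block of FRET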
#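 System: GST-tagged NR2E3 plus biotinylated RetCOR corepressor; Amount: 1.35 nM GST-tagged NR2E3 final; Dosing: single nominal compound dose of 4.8 µM; Schedule: 5 h incubation at 4 °C; Technique: TR-FRET with europium anti-GST and streptavidin-D2, 340 nm excitation; Controls: biotin wells as high control, 0.6% DMSO wells as low control.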
# NR1D1 modulator: modulators of Rev-erb alpha DNA binding, primary screen, biochemical, FITC-DNA, fluorescence polarization, uHTS. Rev-erbα–FITC-DNA binding, 90 min. activity, % at 10 µM. 370,000 tested, 0.79% active. AID 1259318, 2017;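 active = activity above about 14%, limit read from the data; passing the limit was not always enough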;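 note: 0% = DMSO wells with 35 nM protein and 100% = DMSO wells with 750 nM protein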
# NR2E3 ag-2: NR2E3 agonists in two-hybrid cells, primary screen, cell-based, luminescence, CHO-S, Gal4-NCOR/VP16-NR2E3; Photoreceptor-specific nuclear receptor (Homo sapiens), Q9Y5X4; luciferase; inhibition of corepressor binding, % at 3.98 µM; 360,000 tested, 0.35% active;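 active = inhibition above the mean of all tested compounds plus 3 SD, cut at about 70% in these data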;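 note: 0% = DMSO with NR2E3 transfected cells and 100% = cells lacking NR2E3 construct; higher means lower luciferase signal from less NR2E3 corepressor binding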
# SKN-1 block: suppressors of acrylamide-induced Pgst-4::GFP reporter in worms, primary screen, SKN-1 inhibitor project, whole organism, uHTS, GFP/RFP fluorescence ratio, strain VP596 | C. elegans VP596 Pgst-4::GFP/RFP ratio, 24 h | inhibition, % at 21.8 µM | 360,000 tested, 0.49% active;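 active = interference check ratio from 0.5 to 1.5 plus GFP to RFP signal ratio inhibition reaching or exceeding a fixed threshold, cut at about 30% in these data, passing the limit was not always enough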
# PG9 Ab binder: binders of HIV-1 gp120 antibody PG9, primary screen, biochemical, TR-FRET; HIV-1 gp120 / PG9 antibody interaction; TR-FRET gp120-PG9 antibody binding; AID 624416, 2012; inhibition, % at 6.7 µM; 360,000 tested, 0.43% active; in the data active = inhibition above about 8.5%
# MT1-MMP act inh: blockers of MT1-MMP proenzyme processing, primary screen, HT1080 RFP-PRO-GFP cells, GFP/RFP fluorescence; GFP/RFP ratio fluorescence, overnight; percent of plate control window, DMSO zero; GFP/RFP ratio change, % at 20 µM; Matrix metalloproteinase-14 (Homo sapiens), P50281; 360,000 tested, 0.061% active; AID 651647, 2012;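 active = GFP/RFP ratio change of at least 30% with cell ATP level not reduced by more than half and red fluorescence within 50% of control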
#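 Assay system: RFP-PRO-GFP reporter HT1080 cells; read-out basis: GFP/RFP fluorescence ratio; benchmarks: DMSO wells and RFP-L50D-GFP cells; doses: 20 µM single dose, 1% DMSO; schedule: overnight cell settling, then overnight compound exposure, 37 °C, 5% CO2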
# NR2E3 ag confirm: NR2E3 agonists, confirmation, biochemical, TR-FRET; shares compounds with NR2E3 ag-1; cell-free NR2E3 corepressor release, 5 h; activation (reported as inhibition), % at 3.98 µM; 360 tested, 39% active; AID 2379, 2010; in the data active = activation above about 20%
# PPARg-NCOR2 ctr: agonists of PPARg-NCOR2 corepressor interaction, counter-screen for NR2E3 agonist project, biochemical, TR-FRET; shares compounds with NR2E3 ag-1; TR-FRET PPARg-NCOR2 coregulator interaction; inhibition, % at 3.98 µM; 360 tested, 45% active; AID 504787, 2011; in the data active = inhibition above about 20%;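 note: 0% = DMSO vehicle and 100% = wells without protein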
# Target sequence (P37231 whole entry, looked up): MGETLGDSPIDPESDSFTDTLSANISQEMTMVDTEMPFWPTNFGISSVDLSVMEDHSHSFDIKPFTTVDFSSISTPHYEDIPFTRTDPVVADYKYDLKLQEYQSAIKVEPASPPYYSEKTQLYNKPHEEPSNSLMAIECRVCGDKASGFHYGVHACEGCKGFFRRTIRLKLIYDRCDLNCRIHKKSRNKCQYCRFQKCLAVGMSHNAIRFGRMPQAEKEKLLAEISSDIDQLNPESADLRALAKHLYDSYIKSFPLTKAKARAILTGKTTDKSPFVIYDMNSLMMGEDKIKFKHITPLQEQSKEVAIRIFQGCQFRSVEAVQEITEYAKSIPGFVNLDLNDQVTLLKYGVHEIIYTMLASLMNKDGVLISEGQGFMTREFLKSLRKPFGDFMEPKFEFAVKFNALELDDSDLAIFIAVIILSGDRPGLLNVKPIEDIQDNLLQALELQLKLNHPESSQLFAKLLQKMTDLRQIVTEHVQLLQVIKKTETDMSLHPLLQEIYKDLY
# Target sequence (Q9Y618 whole entry, looked up): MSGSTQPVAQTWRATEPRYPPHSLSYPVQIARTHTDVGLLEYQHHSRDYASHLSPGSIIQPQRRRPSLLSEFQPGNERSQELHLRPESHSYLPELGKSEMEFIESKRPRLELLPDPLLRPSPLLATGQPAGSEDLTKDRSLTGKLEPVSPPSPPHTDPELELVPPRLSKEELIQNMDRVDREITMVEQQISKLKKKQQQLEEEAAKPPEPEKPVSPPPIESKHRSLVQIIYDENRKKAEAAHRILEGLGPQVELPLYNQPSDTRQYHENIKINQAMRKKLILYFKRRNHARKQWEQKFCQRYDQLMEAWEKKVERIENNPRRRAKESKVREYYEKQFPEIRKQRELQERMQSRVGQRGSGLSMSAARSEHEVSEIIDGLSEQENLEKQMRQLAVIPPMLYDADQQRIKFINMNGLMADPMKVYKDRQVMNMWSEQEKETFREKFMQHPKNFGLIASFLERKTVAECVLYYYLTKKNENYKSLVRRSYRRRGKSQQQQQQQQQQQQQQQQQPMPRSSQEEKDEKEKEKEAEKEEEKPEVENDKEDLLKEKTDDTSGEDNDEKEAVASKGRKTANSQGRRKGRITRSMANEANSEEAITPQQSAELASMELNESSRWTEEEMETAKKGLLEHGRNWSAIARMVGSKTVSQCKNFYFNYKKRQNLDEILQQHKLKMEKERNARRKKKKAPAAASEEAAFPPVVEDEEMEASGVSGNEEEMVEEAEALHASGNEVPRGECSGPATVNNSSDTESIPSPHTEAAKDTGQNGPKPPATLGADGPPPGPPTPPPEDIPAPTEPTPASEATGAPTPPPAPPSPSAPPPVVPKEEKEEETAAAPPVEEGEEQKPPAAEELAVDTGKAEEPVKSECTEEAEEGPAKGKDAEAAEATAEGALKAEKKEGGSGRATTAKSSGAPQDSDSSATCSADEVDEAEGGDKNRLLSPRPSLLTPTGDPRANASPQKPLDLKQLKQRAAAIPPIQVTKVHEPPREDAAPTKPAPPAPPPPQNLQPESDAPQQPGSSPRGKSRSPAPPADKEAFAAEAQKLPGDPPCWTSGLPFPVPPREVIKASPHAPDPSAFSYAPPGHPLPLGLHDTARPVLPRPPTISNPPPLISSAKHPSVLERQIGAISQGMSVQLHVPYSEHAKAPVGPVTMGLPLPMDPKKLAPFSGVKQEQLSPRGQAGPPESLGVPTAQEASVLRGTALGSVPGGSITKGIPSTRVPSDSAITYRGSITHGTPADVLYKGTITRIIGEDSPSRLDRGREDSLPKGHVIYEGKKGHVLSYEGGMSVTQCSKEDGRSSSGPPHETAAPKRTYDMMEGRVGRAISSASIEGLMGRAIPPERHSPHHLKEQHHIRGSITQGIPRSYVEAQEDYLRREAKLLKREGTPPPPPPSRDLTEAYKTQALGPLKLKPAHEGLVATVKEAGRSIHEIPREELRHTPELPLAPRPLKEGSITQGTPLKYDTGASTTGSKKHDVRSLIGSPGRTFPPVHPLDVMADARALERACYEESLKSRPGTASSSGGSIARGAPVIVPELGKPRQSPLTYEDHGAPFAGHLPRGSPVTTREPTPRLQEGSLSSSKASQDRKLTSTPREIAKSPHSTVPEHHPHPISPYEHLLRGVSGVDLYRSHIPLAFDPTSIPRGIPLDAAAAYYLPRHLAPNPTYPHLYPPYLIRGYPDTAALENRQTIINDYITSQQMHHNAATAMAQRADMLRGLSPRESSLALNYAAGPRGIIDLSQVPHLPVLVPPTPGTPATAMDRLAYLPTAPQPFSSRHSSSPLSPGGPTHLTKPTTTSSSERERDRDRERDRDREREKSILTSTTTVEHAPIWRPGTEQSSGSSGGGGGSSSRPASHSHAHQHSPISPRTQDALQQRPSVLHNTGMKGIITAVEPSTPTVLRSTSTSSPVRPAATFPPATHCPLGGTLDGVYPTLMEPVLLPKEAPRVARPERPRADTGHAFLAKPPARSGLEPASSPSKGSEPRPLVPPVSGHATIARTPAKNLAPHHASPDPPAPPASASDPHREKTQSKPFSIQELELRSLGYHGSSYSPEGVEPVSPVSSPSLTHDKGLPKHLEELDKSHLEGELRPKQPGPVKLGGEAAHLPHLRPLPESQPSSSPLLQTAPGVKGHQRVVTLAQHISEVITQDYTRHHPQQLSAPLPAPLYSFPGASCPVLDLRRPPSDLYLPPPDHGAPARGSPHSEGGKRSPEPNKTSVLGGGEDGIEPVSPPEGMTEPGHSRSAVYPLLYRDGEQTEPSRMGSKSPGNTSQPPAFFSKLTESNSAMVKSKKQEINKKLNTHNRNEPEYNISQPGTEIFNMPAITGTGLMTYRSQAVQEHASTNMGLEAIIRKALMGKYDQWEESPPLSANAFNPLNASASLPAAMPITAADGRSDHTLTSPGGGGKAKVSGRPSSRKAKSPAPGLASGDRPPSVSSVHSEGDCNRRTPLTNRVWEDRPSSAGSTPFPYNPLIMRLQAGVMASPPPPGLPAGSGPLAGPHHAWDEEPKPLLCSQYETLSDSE
# * = called active by the depositor; . = not tested or not shown. A selection: hits, their analogues and other compounds. The true share with any hit is near 1.9%.
SMILES,NR2E3 ag-1,NR1D1 modulator,NR2E3 ag-2,SKN-1 block,PG9 Ab binder,MT1-MMP act inh,NR2E3 ag confirm,PPARg-NCOR2 ctr
CCSc1cnn(-c2ccccc2)c(=O)c1SCC,21*,-3,-17,8,1,2,4,0
O=C(CNc1cccc(Br)c1)Nc1ccc(S(=O)(=O)N2CCCCC2)cc1,.,-1,12,-7,0,3,.,.
CCCCC(=O)Nc1ncc(Br)s1,32*,5,16,8,.,-10,-2,-4
O=C(Nc1ccc2ncccc2c1)c1cc(-c2ccc(Cl)cc2)nc2ccccc12,.,8,.,.,.,.,.,.
CN(C)CCN1C(=O)C(O)=C(C(=O)c2cc3ccccc3o2)C1c1ccccn1 (stereo not given),27*,.,.,.,.,.,2,4
C=CC[C@@H]1NN2C(=O)[C@@H](C)[C@@H]3c4ccccc4C=NN3[C@@H]2c2ccccc21,.,0,.,.,.,.,.,.
COc1ccc(CN2CCN(CCCc3ccccc3)C(CCO)C2)c(O)c1 (stereo not given),-2,-2,15,1,1,3,.,.
Cc1cc(NC(=O)c2ccccc2)nc2c1c(=O)oc1ccccc12,0,12,4,4,-2,3,.,.
Cc1ccc(S(=O)(=O)NCC(=O)OCC(=O)c2ccc(Br)s2)cc1,22*,-1,-14,2,0,-2,3,10
C#CCn1c(=NC(=O)CSC(C)=O)sc2cc(F)ccc21,27*,.,15,1,.,3,11,20*
Cc1nc(NC(=O)c2ccco2)sc1C(=O)O,2,2,-6,-12,-1,-2,.,.
O=c1ccn2c(n1)OC1CC2OC1COC(c1ccccc1)(c1ccccc1)c1ccccc1 (stereo not given),.,9,.,.,-1,.,.,.
Cc1cc(C)nc(NC(=S)Nc2cccc(F)c2)c1,21*,7,-61,0,-4,-1,-4,34*
C=CCN1[C@@H](CC(C)C)COc2cccc(NCCCN3CCOCC3)c2S1(=O)=O,.,4,.,.,-1,.,.,.
O=C1C=C(N2CCOCC2)c2ccccc2C1=O,33*,-4,17,0,-10,-12,38*,65*
NC(=O)c1c(N)[nH]c(C(=O)c2ccccc2)c1-c1ccc(Cl)cc1Cl,.,2,.,.,2,.,.,.
COC(=O)[C@]12C[C@H](CC(=O)NCCCN3CCCC3=O)C(=O)N(CCC3=CCCCC3)C1=C[C@H](COCc1ccccc1)O[C@@H]2C,.,-1,.,.,0,.,.,.
CC1(C)Cc2c(c(-c3ccccc3)nc3sc4c(=O)[nH]c(=S)[nH]c4c23)CO1,20*,.,.,.,.,.,19,11
O=C1NC(Cc2cnc[nH]2)C(=O)N2CCCC12 (stereo not given),.,6,.,.,1,.,.,.
O=S(=O)(NCc1cccs1)c1cccc(S(=O)(=O)N2CCCCC2)c1,34*,4,-11,-16,2,10,-6,-6
CC(=O)NC(c1ccc(F)c(F)c1)c1nc(-c2ccc(C)c(C)c2)cs1 (stereo not given),.,1,-8,-8,-2,1,.,.
C=C1c2cccc(O)c2C(O)=C2C(=O)[C@]3(O)C(O)=C(C(N)=O)C(=O)[C@@H](N(C)C)[C@@H]3[C@@H](O)[C@H]12,31*,-41,-22,9,1,11,1,1
Cc1csc2nc(CNS(=O)(=O)c3ccc4c(c3)OCCO4)cn12,4,-5,6,-15,-1,1,.,.
Nc1ccc(N2CCCCC2)c2nonc12,43*,0,-43,3,-2,-1,-16,-14
Cc1c(NC(=O)/C(C#N)=C/c2ccc(-c3ccc(Cl)c(Cl)c3)o2)c(=O)n(-c2ccccc2)n1C,1,4,-8,46*,-3,-3,.,.
SMILES,NR2E3 ag-1,NR1D1 modulator,NR2E3 ag-2,SKN-1 block,PG9 Ab binder,MT1-MMP act inh,NR2E3 ag confirm,PPARg-NCOR2 ctr
Cc1ccc(C(=O)N2CCC[C@@H]2C(=O)N2CCC[C@@H]2C(=O)NCc2ccccc2)cc1C,.,2,.,.,-1,.,.,.
Cc1cc(C)cc(C(O)c2ncc(-c3ccc(C(F)(F)F)cc3)[nH]2)c1 (stereo not given),.,4,-3,-21,4,3,.,.
COc1ccc(C(=O)O/N=C(\N)c2ccccc2)cc1,-4,0,-153,-5,-1,3,.,.
Cc1ccc(-c2c3c(nc4sc(C(N)=O)c(N)c24)CCCC3)o1,26*,8,15,7,3,0,-10,2
Cc1oc2c(c1C(=O)NCc1cccnc1)C(=O)c1ccccc1C2=O,22*,.,.,.,.,.,19,0
COc1ccc(C2CC3CN(C4CCCCC4)C(=O)C3N2C)cc1 (stereo not given),.,2,.,.,.,.,.,.
O=C(C1=C(O)C(=O)N(CCN2CCOCC2)C1c1ccc(Cl)cc1)c1cc2ccccc2o1 (stereo not given),20*,5,-17,11,5,-6,26*,23*
CCOC(=O)c1c(-c2ccc(C)s2)csc1N,68*,1,-8,2,-3,1,-4,-5
O=c1c2cc(O)c(O)cc2oc2cc(O)c(C3OC(CO)C(O)C(O)C3O)c(O)c12 (stereo not given),29*,-7,-21,-11,-8,9,20*,-5
COc1cccc2cc(C(=O)NCc3ccc(Cl)cc3)c(=N)oc12,4,9,-28,18,-3,-5,.,.
O=C(O)c1ccc(-n2cccc2/C=C2/SC(=O)N(CC(=O)N3CCCC3)C2=O)cc1,21*,-20,-54,18,-2,-5,18,6
C=C(C(=O)c1ccccc1)C(c1ccccc1)C(C)C(=O)c1ccccc1 (stereo not given),0,-1,5,3,-1,-23,.,.
